Reference: ChEMBL document CHEMBL2163282, “Discovery and characterization of AZD9272 and AZD6538-Two novel mGluR5 negative allosteric modulators selected for clinical development” (Bioorg Med Chem Lett, 2012)
pIC50: −log10 of the molar value. Activity calls are given as the source filed them. The rule behind the calls is not given here.

What was measured:
[1] = target: Metabotropic glutamate receptor 1 (Homo sapiens) (UniProt Q13255); experiment: Agonist activity at mGluR1 assessed as effect on intracellular Ca2+ level up to 30 uM by cell based FLIPR assay; format: functional
Procedure, shortened: (§1)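 Each of the seven other mGluR subtypes was tested at concentrations up to 30 µM. Agonist, antagonist and positive allosteric modulator modes were each assessed. Read-out was the change in intracellular Ca2+ on FLIPR.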

[2] = target: T1, Metabotropic glutamate receptor 5 (Homo sapiens, UniProt P41594); experiment: Noncompetitive inhibition of human mGluR5 expressed in HEK cells assessed as inhibition of DHPG-induced intracellular Ca2+ level at 10 to 300 nM after 30 mins by FLIPR assay; format: functional, cell-based; settings: HEK293
Procedure, shortened: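 Human mGluR5-GHEK cells on FLIPR: DHPG concentration–response curves run at increasing modulator concentrations, intracellular Ca2+ read-out; shifts in DHPG potency and maximal response evaluated for non-competitive interaction.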

[3] = target: Metabotropic glutamate receptor 5 (Rattus norvegicus) (UniProt P31424); experiment: Negative allosteric modulation of rat recombinant mGluR5 expressed in HEK293 cells expressing GLAST assessed as inhibition of ATP-induced intracellular Ca2+ level at 10 uM after 30 mins by FLIPR assay; format: functional, cell-based
Procedure, shortened: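 FLIPR intracellular Ca2+ readout in background GHEK cells (HEK293 with glutamate/aspartate transporter, lacking mGluR5), stimulated with 10 µM ATP; test compound at 10 µM to check off-target inhibition.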

[4] = Plasma protein binding in Sprague-Dawley rat after 6 hrs by equilibrium dialysis method; format: ADME, cell-free; settings: read-out: PPB (converted)
[5] = target: Metabotropic glutamate receptor 2 (Homo sapiens) (UniProt Q14416); experiment: Agonist activity at mGluR2 assessed as effect on intracellular Ca2+ level up to 30 uM by cell based FLIPR assay; format: functional; procedure, shortened: as §1
[6] = target: Metabotropic glutamate receptor 5 (Rattus norvegicus) (UniProt P31424); experiment: (§2) Negative allosteric modulation of rat recombinant mGluR5 expressed in HEK293 cells expressing GLAST assessed as inhibition of DHPG-induced intracellular Ca2+ level after 30 mins by FLIPR assay; format: functional, cell-based
Procedure, shortened: (§3)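 Human or rat mGluR5 expressed recombinantly in HEK293 cells that constitutively express the glutamate/aspartate transporter (mGluR5-GHEK). Intracellular Ca2+ rise evoked by DHPG was read on FLIPR. Potency was taken from test-compound inhibition of that response. Mean of 3 separate experiments.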

[7] = target: Metabotropic glutamate receptor 5 (Rattus norvegicus, UniProt P31424); experiment: as §2; format: functional, cell-based; procedure, shortened: as §3
[8] = Tmax in Sprague-Dawley rat at 3 umol/kg, po; format: ADME, organism-based; settings: in vivo
Procedure, shortened: (§4)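 Male rats (n = 3) received a single oral dose of 3 µmol/kg. Vehicle was Polyvidon K30 1.7 mg/ml, sodium lauryl sulphate 0.34 mg/ml and glycerin 25.0 mg/ml in water. Plasma levels were measured by liquid–liquid extraction and reversed-phase LC-MS/MS (APCI or ESI).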

[9] = target: T1, Metabotropic glutamate receptor 5; experiment: Negative allosteric modulation of human recombinant mGluR5 expressed in HEK293 cells expressing GLAST assessed as inhibition of DHPG-induced intracellular Ca2+ level after 30 mins by FLIPR assay
[10] = target: T1, Metabotropic glutamate receptor 5; experiment: Negative allosteric modulation of human recombinant mGluR5 expressed in HEK293 cells expressing GLAST assessed as inhibition of DHPG-induced intracellular Ca2+ level after 30 mins by FLIPR assay
[11] = Terminal half life in Sprague-Dawley rat at 3 umol/kg, iv; format: ADME, organism-based; settings: in vivo, read-out: beta t1/2 (converted)
Procedure, shortened: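 Male rats (n = 3) received a single intravenous dose of 3 µmol/kg. Vehicle was 40% w/w dimethylacetamide/40% w/w PEG 400/20% w/w water. Plasma drug was measured after liquid–liquid extraction by reversed-phase LC with APCI or ESI tandem MS.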

[12] = target: Metabotropic glutamate receptor 3 (Homo sapiens) (UniProt Q14832); experiment: Positive allosteric modulation of mGluR3 assessed as effect on intracellular Ca2+ level up to 30 uM by cell based FLIPR assay; format: functional; procedure, shortened: as §1
[13] = Intrinsic clearance in rat liver microsomes; format: ADME, Microsome; settings: read-out: CLH
Procedure, shortened: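 Intrinsic clearance was determined in human or rat microsomes and expressed per min per mg protein.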

[14] = target: T1, Metabotropic glutamate receptor 5; experiment: Negative allosteric modulation of human recombinant mGluR5 expressed in HEK293 cells expressing GLAST assessed as inhibition of DHPG-induced intracellular Ca2+ level at 0.001 to 3 uM after 30 mins by FLIPR assay; format: functional, cell-based
[15] = target: Metabotropic glutamate receptor 3 (Homo sapiens) (UniProt Q14832); experiment: Antagonist activity at mGluR3 assessed as effect on intracellular Ca2+ level up to 30 uM by cell based FLIPR assay; format: functional; procedure, shortened: as §1
[16] = target: Metabotropic glutamate receptor 2 (Homo sapiens) (UniProt Q14416); experiment: Antagonist activity at mGluR2 assessed as effect on intracellular Ca2+ level up to 30 uM by cell based FLIPR assay; format: functional; procedure, shortened: as §1
[17] = target: Metabotropic glutamate receptor 3 (Homo sapiens) (UniProt Q14832); experiment: Agonist activity at mGluR3 assessed as effect on intracellular Ca2+ level up to 30 uM by cell based FLIPR assay; format: functional; procedure, shortened: as §1
[18] = Cmax in Sprague-Dawley rat at 3 umol/kg, po; format: ADME, organism-based; design: dose 3 umol/kg, route oral; settings: in vivo; procedure, shortened: as §4
[19] = target: Metabotropic glutamate receptor 1 (Homo sapiens) (UniProt Q13255); experiment: Positive allosteric modulation of mGluR1 assessed as effect on intracellular Ca2+ level up to 30 uM by cell based FLIPR assay; format: functional; procedure, shortened: as §1
[20] = target: Metabotropic glutamate receptor 4 (Homo sapiens) (UniProt Q14833); experiment: Agonist activity at mGluR4 assessed as effect on intracellular Ca2+ level up to 30 uM by cell based FLIPR assay; format: functional; procedure, shortened: as §1
[21] = target: Metabotropic glutamate receptor 2 (Homo sapiens) (UniProt Q14416); experiment: Positive allosteric modulation of mGluR2 assessed as effect on intracellular Ca2+ level up to 30 uM by cell based FLIPR assay; format: functional; procedure, shortened: as §1
[22] = target: T1, Metabotropic glutamate receptor 5; experiment: Negative allosteric modulation of human recombinant mGluR5 expressed in HEK293 cells expressing GLAST assessed as inhibition of glutamate-stimulated IP accumulation incubated for 10 mins prior to glutamate challenge measured 30 mins post glutamate challenge by scintillation counter in presence of [3H]myo-inositol; format: functional, cell-based
[23] = target: Metabotropic glutamate receptor 8 (Homo sapiens) (UniProt O00222); experiment: Positive allosteric modulation of mGluR8 assessed as effect on intracellular Ca2+ level up to 30 uM by cell based FLIPR assay; format: functional; procedure, shortened: as §1
[24] = target: Metabotropic glutamate receptor 7 (Homo sapiens) (UniProt Q14831); experiment: Positive allosteric modulation of mGluR7 assessed as effect on intracellular Ca2+ level up to 30 uM by cell based FLIPR assay; format: functional; procedure, shortened: as §1
[25] = target: Metabotropic glutamate receptor 4 (Homo sapiens) (UniProt Q14833); experiment: Antagonist activity at mGluR4 assessed as effect on intracellular Ca2+ level up to 30 uM by cell based FLIPR assay; format: functional; procedure, shortened: as §1
[26] = Oral bioavailability in Sprague-Dawley rat at 3 umol/kg; format: ADME, organism-based; settings: in vivo; procedure, shortened: as §4
[27] = target: Metabotropic glutamate receptor 7 (Homo sapiens) (UniProt Q14831); experiment: Agonist activity at mGluR7 assessed as effect on intracellular Ca2+ level up to 30 uM by cell based FLIPR assay; format: functional; procedure, shortened: as §1
[28] = target: Metabotropic glutamate receptor 5 (Rattus norvegicus) (UniProt P31424); experiment: Negative allosteric modulation of rat recombinant mGluR5 expressed in HEK293 cells expressing GLAST assessed as inhibition of DHPG-induced intracellular Ca2+ level at 0.001 to 3 uM after 30 mins by FLIPR assay; format: functional, cell-based
[29] = target: Metabotropic glutamate receptor 8 (Homo sapiens) (UniProt O00222); experiment: Antagonist activity at mGluR8 assessed as effect on intracellular Ca2+ level up to 30 uM by cell based FLIPR assay; format: functional; procedure, shortened: as §1

Chain of Metabotropic glutamate receptor 8 (Homo sapiens) (O00222 whole entry): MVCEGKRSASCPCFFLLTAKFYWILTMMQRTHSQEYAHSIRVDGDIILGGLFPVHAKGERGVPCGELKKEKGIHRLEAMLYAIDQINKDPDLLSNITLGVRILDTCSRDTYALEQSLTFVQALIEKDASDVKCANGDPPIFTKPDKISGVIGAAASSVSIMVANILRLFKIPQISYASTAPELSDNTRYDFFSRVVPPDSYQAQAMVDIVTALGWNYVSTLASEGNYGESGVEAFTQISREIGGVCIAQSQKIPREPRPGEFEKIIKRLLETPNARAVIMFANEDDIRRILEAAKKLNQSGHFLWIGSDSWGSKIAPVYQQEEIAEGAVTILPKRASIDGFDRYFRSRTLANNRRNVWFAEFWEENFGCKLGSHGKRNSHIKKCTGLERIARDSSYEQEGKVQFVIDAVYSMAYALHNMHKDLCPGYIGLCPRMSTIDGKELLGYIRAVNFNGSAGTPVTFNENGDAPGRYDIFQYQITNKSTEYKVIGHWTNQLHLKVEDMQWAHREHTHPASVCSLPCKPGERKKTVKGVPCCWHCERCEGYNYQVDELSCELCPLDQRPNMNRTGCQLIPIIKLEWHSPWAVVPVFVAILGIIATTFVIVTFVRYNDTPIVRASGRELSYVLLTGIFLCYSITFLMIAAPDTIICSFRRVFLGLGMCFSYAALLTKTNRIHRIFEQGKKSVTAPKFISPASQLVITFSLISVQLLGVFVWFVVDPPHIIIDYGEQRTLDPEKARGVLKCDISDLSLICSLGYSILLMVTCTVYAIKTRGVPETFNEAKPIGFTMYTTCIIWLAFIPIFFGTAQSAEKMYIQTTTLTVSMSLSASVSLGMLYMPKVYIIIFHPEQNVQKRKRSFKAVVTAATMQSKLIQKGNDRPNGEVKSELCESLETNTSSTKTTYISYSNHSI
Chain of Metabotropic glutamate receptor 2 (Homo sapiens) (Q14416 19-872 limits assumed): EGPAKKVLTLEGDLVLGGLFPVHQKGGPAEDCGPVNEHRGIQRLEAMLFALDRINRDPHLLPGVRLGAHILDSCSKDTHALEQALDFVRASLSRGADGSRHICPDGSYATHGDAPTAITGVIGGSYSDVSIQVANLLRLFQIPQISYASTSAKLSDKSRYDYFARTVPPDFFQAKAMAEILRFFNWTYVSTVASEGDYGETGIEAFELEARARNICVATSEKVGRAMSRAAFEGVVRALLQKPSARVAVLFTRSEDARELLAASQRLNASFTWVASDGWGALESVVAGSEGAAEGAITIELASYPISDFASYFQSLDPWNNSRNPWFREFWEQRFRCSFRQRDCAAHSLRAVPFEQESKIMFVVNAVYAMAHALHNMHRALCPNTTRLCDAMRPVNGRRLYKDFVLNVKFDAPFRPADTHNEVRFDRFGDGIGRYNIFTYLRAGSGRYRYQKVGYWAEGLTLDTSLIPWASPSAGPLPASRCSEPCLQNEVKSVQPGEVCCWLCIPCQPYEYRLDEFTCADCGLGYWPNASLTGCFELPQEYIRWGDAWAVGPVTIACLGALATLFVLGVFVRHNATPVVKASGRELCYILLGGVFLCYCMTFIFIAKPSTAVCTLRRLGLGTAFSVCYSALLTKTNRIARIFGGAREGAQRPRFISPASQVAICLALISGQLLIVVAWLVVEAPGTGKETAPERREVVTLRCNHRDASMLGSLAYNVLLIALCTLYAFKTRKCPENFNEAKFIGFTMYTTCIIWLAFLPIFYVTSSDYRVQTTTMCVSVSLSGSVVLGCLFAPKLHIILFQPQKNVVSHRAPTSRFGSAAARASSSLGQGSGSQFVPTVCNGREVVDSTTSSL
Chain of Metabotropic glutamate receptor 1 (Homo sapiens) (Q13255 19-1194 limits assumed): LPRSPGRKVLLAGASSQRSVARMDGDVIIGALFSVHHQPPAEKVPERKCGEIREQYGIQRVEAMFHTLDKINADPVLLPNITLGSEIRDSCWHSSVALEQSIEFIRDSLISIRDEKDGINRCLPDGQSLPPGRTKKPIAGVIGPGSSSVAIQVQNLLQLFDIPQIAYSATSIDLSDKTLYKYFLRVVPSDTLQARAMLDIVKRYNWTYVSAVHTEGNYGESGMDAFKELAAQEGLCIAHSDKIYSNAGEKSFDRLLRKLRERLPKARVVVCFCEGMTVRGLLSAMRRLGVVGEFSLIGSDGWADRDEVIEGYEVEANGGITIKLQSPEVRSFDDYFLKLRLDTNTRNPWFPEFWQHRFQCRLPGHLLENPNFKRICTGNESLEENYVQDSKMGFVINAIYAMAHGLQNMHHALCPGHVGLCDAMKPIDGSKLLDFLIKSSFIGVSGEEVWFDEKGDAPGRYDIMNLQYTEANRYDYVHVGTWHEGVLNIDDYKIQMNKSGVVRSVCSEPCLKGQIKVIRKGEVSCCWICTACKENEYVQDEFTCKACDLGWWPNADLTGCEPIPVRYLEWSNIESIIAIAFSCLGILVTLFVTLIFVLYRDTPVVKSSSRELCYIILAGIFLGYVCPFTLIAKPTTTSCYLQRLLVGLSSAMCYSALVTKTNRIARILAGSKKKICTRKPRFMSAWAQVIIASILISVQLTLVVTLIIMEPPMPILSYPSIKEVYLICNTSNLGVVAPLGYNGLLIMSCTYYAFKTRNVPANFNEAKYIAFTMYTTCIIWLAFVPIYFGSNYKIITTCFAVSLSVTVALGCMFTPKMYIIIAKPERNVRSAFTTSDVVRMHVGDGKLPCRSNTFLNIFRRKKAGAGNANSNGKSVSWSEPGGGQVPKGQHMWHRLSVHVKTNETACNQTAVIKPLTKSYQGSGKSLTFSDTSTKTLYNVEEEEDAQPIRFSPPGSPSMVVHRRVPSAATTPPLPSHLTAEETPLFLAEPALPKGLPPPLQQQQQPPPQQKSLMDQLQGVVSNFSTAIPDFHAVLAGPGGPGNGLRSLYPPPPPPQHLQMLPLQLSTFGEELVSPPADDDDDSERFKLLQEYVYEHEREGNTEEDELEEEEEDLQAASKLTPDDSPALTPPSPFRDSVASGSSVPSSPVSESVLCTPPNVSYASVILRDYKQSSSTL
Chain of Metabotropic glutamate receptor 4 (Homo sapiens) (Q14833 whole entry): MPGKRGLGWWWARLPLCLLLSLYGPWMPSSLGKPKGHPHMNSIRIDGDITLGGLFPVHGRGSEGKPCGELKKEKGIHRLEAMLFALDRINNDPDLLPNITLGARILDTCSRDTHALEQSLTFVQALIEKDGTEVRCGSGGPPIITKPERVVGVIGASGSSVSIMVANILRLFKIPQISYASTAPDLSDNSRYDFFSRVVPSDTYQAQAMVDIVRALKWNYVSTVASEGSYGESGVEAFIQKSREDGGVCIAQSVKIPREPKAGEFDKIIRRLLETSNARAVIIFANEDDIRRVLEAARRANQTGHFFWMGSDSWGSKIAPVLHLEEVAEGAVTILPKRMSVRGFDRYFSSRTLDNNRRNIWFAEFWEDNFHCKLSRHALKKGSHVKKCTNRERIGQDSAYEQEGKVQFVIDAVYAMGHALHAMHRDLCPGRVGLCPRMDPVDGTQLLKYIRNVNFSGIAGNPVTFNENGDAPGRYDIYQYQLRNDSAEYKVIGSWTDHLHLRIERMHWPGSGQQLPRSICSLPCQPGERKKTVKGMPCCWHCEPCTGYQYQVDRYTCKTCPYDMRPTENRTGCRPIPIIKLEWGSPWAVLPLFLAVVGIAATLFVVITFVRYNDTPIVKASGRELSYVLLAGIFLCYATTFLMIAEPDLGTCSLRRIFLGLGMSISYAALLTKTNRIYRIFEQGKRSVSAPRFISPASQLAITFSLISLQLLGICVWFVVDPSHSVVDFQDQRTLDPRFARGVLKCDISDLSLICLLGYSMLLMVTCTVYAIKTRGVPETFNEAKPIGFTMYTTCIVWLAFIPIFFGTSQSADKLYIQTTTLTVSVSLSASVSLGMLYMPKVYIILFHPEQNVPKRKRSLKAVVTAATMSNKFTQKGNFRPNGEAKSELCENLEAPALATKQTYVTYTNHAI
Chain of Metabotropic glutamate receptor 3 (Homo sapiens) (Q14832 23-879 limits assumed): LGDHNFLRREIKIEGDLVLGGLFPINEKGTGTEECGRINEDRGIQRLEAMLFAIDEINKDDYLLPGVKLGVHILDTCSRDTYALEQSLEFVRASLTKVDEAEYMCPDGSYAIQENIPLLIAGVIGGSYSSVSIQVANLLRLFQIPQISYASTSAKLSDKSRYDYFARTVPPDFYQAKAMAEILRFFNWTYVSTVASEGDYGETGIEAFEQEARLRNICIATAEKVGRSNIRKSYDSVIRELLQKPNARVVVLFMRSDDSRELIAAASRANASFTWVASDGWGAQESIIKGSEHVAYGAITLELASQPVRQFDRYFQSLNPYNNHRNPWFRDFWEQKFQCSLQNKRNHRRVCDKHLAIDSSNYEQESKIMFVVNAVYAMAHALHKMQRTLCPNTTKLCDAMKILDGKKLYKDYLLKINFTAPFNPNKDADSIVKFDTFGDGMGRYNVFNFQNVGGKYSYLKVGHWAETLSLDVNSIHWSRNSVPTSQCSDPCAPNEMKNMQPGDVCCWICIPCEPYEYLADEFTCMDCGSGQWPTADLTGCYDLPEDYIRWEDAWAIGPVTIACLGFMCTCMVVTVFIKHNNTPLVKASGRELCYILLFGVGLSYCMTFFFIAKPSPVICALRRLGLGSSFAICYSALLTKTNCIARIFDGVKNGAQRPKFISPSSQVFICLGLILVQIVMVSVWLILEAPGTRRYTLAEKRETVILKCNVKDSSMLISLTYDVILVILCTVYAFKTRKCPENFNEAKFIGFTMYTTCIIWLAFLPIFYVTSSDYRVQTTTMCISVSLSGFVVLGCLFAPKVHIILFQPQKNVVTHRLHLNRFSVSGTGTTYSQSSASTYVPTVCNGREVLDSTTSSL

Structure (SMILES) | Activity [1] | inhibition [2] | inhibition [3] | fraction unbound at 6 h [4] | Activity [5] | inhibition [6] | pIC50 [7] | Tmax [8] | inhibition [9] | pIC50 [10] | half-life [11] | Activity [12] | microsomal CLint [13] | inhibition [14] | inhibition [15] | inhibition [16] | Activity [17] | Cmax [18] | Activity [19] | Activity [20] | also measured
N#Cc1ccc(-c2noc(-c3cc(F)cc(C#N)c3)n2)nc1 | < 50% | Active | inactive | 0.23 | < 50% | Dose-dependent effect | 8.49 | 3 h | Dose-dependent effect | 7.87 | 5.6 h | < 50% | 6 µL/min/mg | 100% | < 50% | < 50% | < 50% | 500 nM | < 50% | < 50% | Activity [21]: < 50%; pIC50 [22]: 7.29; inhibition [22]: Dose-dependent effect; Activity [23]: < 50%; Activity [24]: < 50%; inhibition [25]: < 50%; bioavailability [26]: 46%; Activity [27]: < 50%; inhibition [28]: 100%; inhibition [29]: < 50%
N#Cc1cc(F)cc(-c2nc(-c3ccc(F)cn3)no2)c1 | < 50% | Active | inactive | 0.2 | < 50% | Dose-dependent effect | 8.59 | 4 h | Dose-dependent effect | 8.12 | 2.5 h | < 50% | 10 µL/min/mg | 100% | < 50% | < 50% | < 50% | 460 nM | < 50% | < 50% | Activity [21]: < 50%; pIC50 [22]: 7.59; inhibition [22]: Dose-dependent effect; Activity [23]: < 50%; Activity [24]: < 50%; inhibition [25]: < 50%; bioavailability [26]: 56%; Activity [27]: < 50%; inhibition [28]: 100%; inhibition [29]: < 50%
